Laboratory results: ChEMBL document CHEMBL1156199, “Synthesis of new acridone derivatives, inhibitors of NS3 helicase, which efficiently and specifically inhibit subgenomic HCV replication” (J Med Chem, 2010)
The source made the active and inactive calls. No cut-off for these calls is given here.

Key:
Hepatitis C virus [1] = assay: Antiviral activity against HCV 1b infected in human HuH7 cells assessed as inhibition of viral RNA replication after 4 days by replicon assay; format: functional, organism-based, Hepacivirus hominis; details: genotype 1b, Huh-7, 96 h
How it was run: (§1)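 Huh-7 cells carrying genotype 1b subgenomic replicon; compounds in DMSO tested from 1 to 200 μM or 1 μM to 1 mM depending on solubility; luminescence-based replicon RNA amplification assay; EC50 = concentration reducing luminescence by 50%.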

[2] = Therapeutic index, ratio of CC50 for human HuH7 cells to EC50 for HCV 1b; format: cell-based, Huh-7; details: read-out: Ratio CC50/EC50
How it was run: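 Therapeutic index calculated as CC50 (XTT, replicon-bearing Huh-7 cells) divided by EC50 (luminescence replicon assay, genotype 1b).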

[3] = tested on: NS3 helicase (Hepatitis C virus genotype 1a); assay: Inhibition of HCV 1a NS3 helicase by fluorimetry
[4] = Cytotoxicity against human HuH7 cells after3 days by XTT assay
Nucleic Acid [5] = assay: Binding affinity to […] assessed as inhibition of ethidium bromide DNA intercalation by gel migration retardation assay; format: nucleic-acid assay; details: Hepacivirus hominis
How it was run: (§2)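 dsNA gel migration retardation assay on dsDNA: compound (100 or 500 μM) incubated with dsDNA, ethidium bromide staining; intercalation read as partial or total loss of the dsDNA band; DMSO as negative and epidoxorubicin as positive control.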

[6] = Inhibition of HCV 3a NS3 helicase by fluorimetry; design: species or system Hepatitis C virus subtype 3a
How it was run: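 Fluorometric helicase unwinding assay with a dsDNA substrate at 37 °C; NS3 helicase domain (genotype […], from patient-derived RNA) expressed in baculovirus and purified from insect cells, used at 50 nM; IC50 = concentration reducing helicase activity by 50%, relative to DMSO control.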

[7] = Inhibition of HCV NS3 helicase in presence of 0.5 mM ATP; design: species or system Hepacivirus hominis
[8] = Inhibition of HCV NS3 helicase in presence of 1.5 mM ATP; design: species or system Hepacivirus hominis
[9] = Inhibition of HCV NS3 helicase in presence of 2.5 mM ATP; design: species or system Hepacivirus hominis
Hepatitis C virus [10] = assay: Antiviral activity against HCV 1b infected in human HuH7 cells assessed as inhibition of viral RNA replication at 10 uM after 4 days by replicon assay; format: functional, Hepacivirus hominis; details: genotype 1b, Huh-7, 168 h, in the assay text read “after 7 days” for “after 4 days”
How it was run: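 Huh-7 cells with genotype 1b subgenomic replicon seeded at 4 × 10⁵ per dish in DMEM, grown 7 days with 0, 1, 10 or 100 μM compound; 5 μg total RNA reverse transcribed (3UTR, oligo(dT)15, random hexamer primers), equal cDNA used for real-time PCR (45 cycles, 56 °C annealing) to quantify replicon RNA.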

Hepatitis C virus [11] = assay: Antiviral activity against HCV 1b infected in mutant human HuH7 cells assessed as inhibition of viral RNA replication after 4 days by replicon assay; format: functional, organism-based, Hepacivirus hominis; details: genotype 1b, Huh-7, 96 h
Hepatitis C virus [12] = assay: Antiviral activity against HCV 1b infected in human HuH7 cells assessed as inhibition of viral RNA replication at 5.8 uM after 4 days by replicon assay; format: functional, Hepacivirus hominis; details: genotype 1b, Huh-7, 96 h; how it was run: as §1
Hepatitis C virus [13] = assay: Antiviral activity against HCV 1b infected in human HuH7 cells assessed as inhibition of viral RNA replication at 2.7 uM after 4 days by replicon assay; format: functional, Hepacivirus hominis; details: genotype 1b, Huh-7, 96 h; how it was run: as §1
Nucleic Acid [14] = assay: Binding affinity to HCV dsRNA assessed as inhibition of ethidium bromide RNA intercalation by gel migration retardation assay; format: nucleic-acid assay; details: Hepacivirus hominis
How it was run: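 dsRNA gel migration retardation assay: compound incubated with dsRNA, ethidium bromide staining; intercalation read as partial or total disappearance of the dsRNA band; DMSO and epidoxorubicin controls.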

Nucleic Acid [15] = assay: Binding affinity to […] assessed as inhibition of ethidium bromide DNA intercalation at 100 uM by gel migration retardation assay; format: nucleic-acid assay; details: Hepacivirus hominis; how it was run: as §2

Row | SMILES | EC50 (Hepatitis C virus [1]) | selectivity ratio [2] | IC50 [3] | CC50 at 72 h [4] | other results
1 | COc1cccc2c(=O)c3cc(Cl)cc(C(=O)Nc4cccnc4)c3[nH]c12 | 0.96 µM | 20.1 | 54.6 µM | 19.3 µM | –
2 | O=C(Nc1ccncc1)c1cccc2c(=O)c3cccc(OCc4ccccc4)c3[nH]c12 | > 100 µM | – | 8 µM | > 100 µM | –
3 | COc1cccc2c(=O)c3cccc(C(=O)Nc4ccccn4)c3[nH]c12 | 2.3 µM | 1.1 | 6.2 µM | 2.5 µM | Activity (Nucleic Acid [5]): Active
4 | COc1cccc2c(=O)c3cc(F)cc(C(=O)Nc4cc(Cl)ccn4)c3[nH]c12 | > 100 µM | – | 46.3 µM | > 100 µM | –
5 | COc1cccc2c(=O)c3cc(F)cc(C(=O)Nc4cccnc4)c3[nH]c12 | 0.98 µM | > 1000 | 8.6 µM | > 1000 µM | IC50 [6]: 7.3 µM; IC50 [7]: 10.9 µM; IC50 [8]: 8.6 µM; IC50 [9]: 9.9 µM; inhibition at 10 µM (Hepatitis C virus [10]): 85%; EC50 (Hepatitis C virus [11]): 251 µM
6 | NC(=O)c1ncn([C@@H]2O[C@H](CO)[C@@H](O)[C@H]2O)n1 [RIBAVIRIN] | 17.6 µM | 60.2 | – | 1060 µM | –
7 | [N-]=[N+]=N[C@]1(CO)O[C@@H](n2ccc(N)nc2=O)[C@H](O)[C@@H]1O [4'-AZIDOCYTIDINE] | – | > 143 | – | > 200 µM | –
8 | COc1cccc2c(=O)c3cccc(C(=O)Nc4cc(Cl)ccn4)c3[nH]c12 | – | – | 35.8 µM | 171 µM | inhibition at 5.8 µM (Hepatitis C virus [12]): 30%
9 | COc1cccc2c(=O)c3cc(F)cc(C(=O)Nc4ccccn4)c3[nH]c12 | – | – | 4.7 µM | > 100 µM | IC50 [7]: 6.5 µM; IC50 [8]: 4.7 µM; IC50 [9]: 5.1 µM; inhibition at 2.7 µM (Hepatitis C virus [13]): 30%
10 | COc1cccc2c(=O)c3cc(Cl)cc(C(=O)Nc4cc(Cl)ccn4)c3[nH]c12 | > 100 µM | – | 1.5 µM | > 100 µM | IC50 [7]: 1.1 µM; IC50 [8]: 1.5 µM; IC50 [9]: 1.1 µM
11 | COc1cccc2c(=O)c3cc(Cl)cc(C(=O)Nc4ccccn4)c3[nH]c12 | 5 µM | 3.2 | 64.7 µM | 15.8 µM | Activity (Nucleic Acid [14]): inactive
12 | COc1cc(NC(=O)c2cccc3c(=O)c4cccc(OC)c4[nH]c23)cc(OC)c1OC | 203 µM | > 2.5 | 751 µM | > 500 µM | –
13 | COc1cccc2c(=O)c3cccc(C(=O)Nc4cccnc4)c3[nH]c12 | 3.5 µM | > 28 | 20.6 µM | > 100 µM | Activity (Nucleic Acid [5]): Active; Activity (Nucleic Acid [15]): Active
